The test system of assay [1] is mAb-19F2. As to the kind of experiment: ic-ELISA. The assay is classed as binding, BALB/c mice. To be noted: mAb-19F2, relative to buprofezin = 100%.
Assay [2] relates to mAb-19F2. Kind of assay: colloidal gold immunochromatographic assay. The assay is classed as binding, BALB/c mice. The method in brief: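 Colloidal gold strips were striped with […]. Tea was soaked 30 min in 50 mL boiling water, adjusted to pH 6-7, and 100 µL applied. Spikes were 2.5, 5 and 10 mg/kg. LOD was read by eye as test-line disappearance, and LOQ as IC20.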

For `N#CN=C1SCCN1Cc1ccc(Cl)nc1` [(E)-Thiacloprid], in the assay with mAb-19F2 [1], the Cross-reactivity is under 0.18%.

On to `CCCOC1CC(C)C([N+](=O)[O-])=C2N(Cc3ccc(Cl)nc3)CCN21` (centres unmarked) [Paichongding(IPP)], for which the Cross-reactivity with mAb-19F2 [1] is reported as under 0.18%.

For `O=C(NC(=O)c1c(F)cccc1F)Nc1ccc(Cl)cc1` [Diflubenzuron], in the assay with mAb-19F2 [1], the Cross-reactivity is under 0.18%.

Take `O=C(NC(=O)c1c(F)cccc1F)Nc1cc(Cl)c(OC(F)(F)C(F)C(F)(F)F)cc1Cl` (centres unmarked) [Lufenuron]: the Cross-reactivity with mAb-19F2 [1] is under 0.18%.

In the assay with mAb-19F2 [1], `O=C(NC(=O)c1c(F)cccc1F)Nc1cc(Cl)c(OC(F)(F)C(F)F)c(Cl)c1` [Hexaflumuron] displayed a Cross-reactivity of under 0.18%.

In turn, `CC(C)N1C(=O)N(c2ccccc2)CS/C1=N\C(C)(C)C` [Buprofezin] yielded a Cross-reactivity with mAb-19F2 [1] of 100%. For the same molecule, in the assay with mAb-19F2 [2] (GICA, abstract), the “limit of quantitation (LOQ, IC20)” value stood at 0.0168 µg/mL. Moreover, the “IC50 of the test strip” value with mAb-19F2 [2] (T/C values, buprofezin standard in 0.01 M PBS) worked out at 0.2312 µg/mL. Moreover, in the assay on mAb-19F2 [2] (complete disappearance of test line visible to the naked eye), the “detection limit (LOD)” value was found to be 500 ng/mL.

Take `Cc1cc(C)cc(C(=O)N(NC(=O)c2ccc3c(c2C)CCCO3)C(C)(C)C)c1` [Chromafenozide]: the Cross-reactivity in the assay on mAb-19F2 [1] is under 0.18%.

For `N#CCNC(=O)c1cnccc1C(F)(F)F` [Flonicamid], in the assay with mAb-19F2 [1], the Cross-reactivity is under 0.18%.

`CN/C(=N/CC1CCOC1)N[N+](=O)[O-]` (centres unmarked) [Dinotefuran] displayed a Cross-reactivity in the assay with mAb-19F2 [1] of under 0.18%.

Regarding `CC(c1ccc(C(F)(F)F)nc1)S(C)(=O)=NC#N` (centres unmarked) [Sulfoxaflor], the Cross-reactivity in the assay with mAb-19F2 [1] was under 0.18%.

The molecule `O=C(NC(=O)c1ccccc1Cl)Nc1ccc(OC(F)(F)F)cc1` [Triflumuron] had a Cross-reactivity in the assay on mAb-19F2 [1] of under 0.18%.

In the assay with mAb-19F2 [1], `O=C1C=C(N(Cc2ccc(Cl)nc2)CC(F)F)CO1` [Flupyradifurone] returned a Cross-reactivity of under 0.18%.

As for `CCc1ccc(C(=O)NN(C(=O)c2cc(C)cc(C)c2)C(C)(C)C)cc1` [Tebufenozide], the Cross-reactivity in the assay with mAb-19F2 [1] was under 0.18%.

In the assay with mAb-19F2 [1], `CC(COc1ccc(Oc2ccccc2)cc1)Oc1ccccn1` (centres unmarked) [Pyriproxyfen] came in with a Cross-reactivity of under 0.18%.

`O=[N+]([O-])/N=C1\NCCN1Cc1cnc(Cl)s1` [Imidaclothiz] displayed a Cross-reactivity in the assay with mAb-19F2 [1] of under 0.18%.

In turn, `C/C(=N\C#N)N(C)Cc1ccc(Cl)nc1` [Acetamiprid] gave a Cross-reactivity with mAb-19F2 [1] of under 0.18%.

`CCCC/C=N/N(Cc1ccc(Cl)nc1)/C(N)=N/[N+](=O)[O-]` [Guadipyr]: the Cross-reactivity in the assay on mAb-19F2 [1] is reported as under 0.18%.

The molecule `CN1COCN(Cc2cnc(Cl)s2)/C1=N\[N+](=O)[O-]` [Thiamethoxam] gave a Cross-reactivity in the assay with mAb-19F2 [1] of under 0.18%.

In the case of `Nc1nc(N)nc(NC2CC2)n1` [Cyromazine], the Cross-reactivity with mAb-19F2 [1] was under 0.18%.

Regarding `FC(F)(F)c1ccc(OCCCOc2c(Cl)cc(OCC=C(Cl)Cl)cc2Cl)nc1` [Pyrldalyl], the Cross-reactivity in the assay on mAb-19F2 [1] is under 0.18%.

For `CCN(Cc1ccc(Cl)nc1)/C(=C/[N+](=O)[O-])NC` [Nitenpyram], the Cross-reactivity in the assay on mAb-19F2 [1] was under 0.18%.

In turn, `CN/C(=N\[N+](=O)[O-])NCc1cnc(Cl)s1` [Clothianidin] registered a Cross-reactivity in the assay on mAb-19F2 [1] of under 0.18%.

`O=C(NC(=O)c1ccccc1Cl)Nc1ccc(Cl)cc1` [Chlorbenzuron] showed a Cross-reactivity with mAb-19F2 [1] of under 0.18%.

In the assay on mAb-19F2 [1], `CC(C)(C)N(NC(=O)c1ccccc1)C(=O)c1ccccc1` [1,2-dibenzoyl-1-(t-butyl)hydrazine] showed a Cross-reactivity of under 0.18%.

As to `CCOC(=O)NCCOc1ccc(Oc2ccccc2)cc1` [Fenoxycarb], in the assay on mAb-19F2 [1], the Cross-reactivity is listed as under 0.18%.

Regarding `O=C(NC(=O)c1c(F)cccc1F)Nc1cc(Cl)c(Oc2ncc(C(F)(F)F)cc2Cl)c(Cl)c1` [Chlorfluazuron], in the assay on mAb-19F2 [1], the Cross-reactivity was under 0.18%.

(Values after PMC10807744 (Journal of agricultural and food chemistry, 2023).)
